Assay results as given in ChEMBL document CHEMBL2010740, “Synthesis and evaluation of 2-amido-3-carboxamide thiophene CB₂ receptor agonists for pain management” (Bioorg Med Chem Lett, 2012).
Calls of active or inactive are those of the source.

Key:
Rattus norvegicus [1] = experiment: Analgesic activity in ip dosed rat incision model of post-operative pain assessed as reduction in paw withdrawal latency administered 90 mins post-surgical incision measured after 30 mins; type: functional, organism-based
Cannabinoid receptor 1 [2] = biological target: T1, Cannabinoid receptor 1 (Homo sapiens, UniProt P21554); experiment: Displacement of [3H]CP-55940 from human recombinant CB1 receptor expressed in CHO cells after 90 mins; type: cell-based
T1 sequence (P21554 whole entry): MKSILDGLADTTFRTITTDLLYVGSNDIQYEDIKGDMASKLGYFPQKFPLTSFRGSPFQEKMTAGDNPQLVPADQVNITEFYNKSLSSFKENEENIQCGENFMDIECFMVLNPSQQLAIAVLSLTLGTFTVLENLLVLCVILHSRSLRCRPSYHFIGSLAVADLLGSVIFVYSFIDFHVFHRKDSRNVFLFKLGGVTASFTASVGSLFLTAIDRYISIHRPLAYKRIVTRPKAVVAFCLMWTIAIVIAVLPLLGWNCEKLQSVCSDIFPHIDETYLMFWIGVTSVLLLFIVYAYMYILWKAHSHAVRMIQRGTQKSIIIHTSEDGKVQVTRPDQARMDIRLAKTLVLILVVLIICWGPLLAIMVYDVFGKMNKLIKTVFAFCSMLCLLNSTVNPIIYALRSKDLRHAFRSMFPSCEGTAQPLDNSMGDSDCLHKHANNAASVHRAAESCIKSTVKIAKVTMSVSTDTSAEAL
Outline: (§1)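 Competitive binding: [³H]CP-55,940 displaced from membranes of HEK 293 cells stably transfected with human or rat CB₂, or CHO cells stably transfected with human or rat CB₁. Reported as pKi. Determinations >2 (duplicate of duplicate).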

[3] = Half life in rat at 10 umol/kg, ip; type: ADME, organism-based; conditions: in vivo
Rattus norvegicus [4] = experiment: Analgesic activity in rat spinal nerve ligation model of neuropathic pain assessed as […] at 3 umol/kg, ip administered 2 weeks post-surgery measured after 30 mins; type: functional; parameters: scale not given: the % may be the effect or the level left
Outline: (§2)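 Rat spinal nerve ligation (Chung) neuropathic pain model. Dosing was intraperitoneal, two weeks after surgery and 30 min before testing. Read-out was mechanical allodynia (paw withdrawal threshold), given as a dose–response.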

[5] = Cmax in rat at 10 umol/kg, ip; type: ADME, organism-based; parameters: dose 10 umol/kg, route intraperitoneal; conditions: in vivo
[6] = biological target: T2, Cannabinoid receptor 2 (Rattus norvegicus) (UniProt Q9QZN9); experiment: Agonist activity at rat recombinant CB2 receptor expressed in HEK293 cells assessed as inhibition of forskolin-induced cAMP production after 20 mins by ELISA relative to CP55940; type: functional, cell-based
T2 sequence (whole entry): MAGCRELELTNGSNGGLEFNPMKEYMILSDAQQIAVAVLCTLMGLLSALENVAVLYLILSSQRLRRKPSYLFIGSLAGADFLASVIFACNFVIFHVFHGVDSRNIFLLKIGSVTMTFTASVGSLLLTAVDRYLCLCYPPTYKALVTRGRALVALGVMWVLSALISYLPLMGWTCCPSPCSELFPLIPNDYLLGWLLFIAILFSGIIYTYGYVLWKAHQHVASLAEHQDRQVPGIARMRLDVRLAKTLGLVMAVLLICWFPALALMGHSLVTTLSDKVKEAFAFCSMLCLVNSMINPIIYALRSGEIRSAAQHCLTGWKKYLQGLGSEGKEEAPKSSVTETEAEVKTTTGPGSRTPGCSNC
Outline: (§3)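 cAMP assay in HEK 293 cells stably expressing the relevant CB receptor, with a fixed concentration of forskolin. cAMP was quantified by ELISA. Activation is given as percent of the CP-55,940 control response.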

[7] = Metabolic stability in rat microsomes assessed as compound remaining after 30 mins; type: ADME, Microsome; conditions: read-out: Stability
Outline: (§4)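 Metabolic stability: compound incubated with human or rat liver microsomes. Percent parent remaining was measured after 30 min.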

Rattus norvegicus [8] = experiment: Neurotoxicity in ip dosed rat assessed as decrease in spontaneous locomotory activity after 30 mins; type: toxicity, organism-based; conditions: in vivo, 0.5 h
Outline: (§5)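 Spontaneous horizontal locomotor activity in rats. Compound was given intraperitoneally 30 min before testing.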

Rattus norvegicus [9] = experiment: Neurotoxicity in rat assessed as decrease in spontaneous locomotory activity at 30 umol/kg, ip after 30 mins; type: toxicity, organism-based; parameters: scale not given: the % may be the effect or the level left; conditions: in vivo, 0.5 h; outline: as §5
Rattus norvegicus [10] = experiment: Analgesic activity in rat complete Freund's adjuvant model of chronic inflammatory pain assessed as reduction in thermal hyperalgesia at 3 umol/kg, ip administered 48 hrs after CFA-challenge measured after 60 mins; type: functional, organism-based
[11] = Volume of distribution during terminal phase in rat at 3 umol/kg, iv; type: ADME, organism-based; conditions: in vivo, read-out: Vbeta
Rattus norvegicus [12] = experiment: Analgesic activity in rat chronic constriction injury model of neuropathic pain assessed as reduction in mechanical allodynia at 30 umol/kg, ip administered 2 weeks post-surgery measured after 30 mins; type: functional; parameters: scale not given: the % may be the effect or the level left
[13] = biological target: T2, Cannabinoid receptor 2 (Rattus norvegicus); experiment: Agonist activity at rat recombinant CB2 receptor expressed in HEK293 cells co-expressing chimeric Gaq/o protein by FLIPR assay by FLIPR assay relative to CP55940; type: functional, cell-based
Outline: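 FLIPR functional assay in HEK 293 cells stably co-expressing chimeric Gαq/o protein and the CB receptor. Net peak evoked response was compared with the peak response to CP-55,940.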

[14] = Plasma protein binding in rat; type: ADME, cell-free; conditions: read-out: PPB (converted)
Rattus norvegicus [15] = experiment: Analgesic activity in rat complete Freund's adjuvant model of chronic inflammatory pain assessed as reduction in thermal hyperalgesia at 10 umol/kg, ip; type: functional; parameters: scale not given: the % may be the effect or the level left
Outline: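 Rat CFA inflammatory pain model. Read-out was thermal hyperalgesia in the CFA-injected right paw, with the left paw as control. Test compound and the CB₂ antagonist SR-144528 (10 µmol/kg ip) were given alone and combined, with vehicle controls.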

[16] = AUC in rat at 3 umol/kg, iv; type: ADME, organism-based; conditions: plasma
[17] = AUC in rat at 10 umol/kg, ip; type: ADME, organism-based; conditions: plasma
Rattus norvegicus [18] = experiment: Analgesic activity in rat spinal nerve ligation model of neuropathic pain assessed as […] at 10 umol/kg, ip administered 2 weeks post-surgery measured after 30 mins; type: functional; parameters: scale not given: the % may be the effect or the level left; outline: as §2
[19] = Metabolic stability in human microsomes assessed as compound remaining after 30 mins; type: ADME, Microsome; conditions: read-out: Stability; outline: as §4
Cannabinoid receptor 2 [20] = biological target: T3, Cannabinoid receptor 2 (Rattus norvegicus, UniProt Q9QZN9); experiment: Displacement of [3H]CP-55940 from rat recombinant CB2 receptor expressed in HEK293 cells after 90 mins; type: cell-based; outline: as §1
T3 sequence (Q9QZN9 whole entry): T2 sequence (whole entry)

Rattus norvegicus [21] = experiment: Analgesic activity in rat complete Freund's adjuvant model of chronic inflammatory pain assessed as latency in paw withdrawal at 100 umol/kg, po administered 48 hrs after CFA-challenge measured after 60 mins; type: functional
Cannabinoid receptor 2 [22] = biological target: T3, Cannabinoid receptor 2; experiment: Agonist activity at rat recombinant CB2 receptor expressed in HEK293 cells assessed as inhibition of forskolin-induced cAMP production after 20 mins by ELISA; type: functional, cell-based; outline: as §3
Rattus norvegicus [23] = experiment: Analgesic activity in ip dosed rat spinal nerve ligation model of neuropathic pain assessed as […] administered 2 weeks post-surgery measured after 30 mins; type: functional, organism-based; outline: as §2
Cannabinoid receptor 1 [24] = biological target: T1, Cannabinoid receptor 1; experiment: Agonist activity at human recombinant CB1 receptor expressed in HEK293 cells assessed as inhibition of forskolin-induced cAMP production after 20 mins by ELISA; type: functional, cell-based; outline: as §3
[25] = Plasma clearance in rat at 3 umol/kg, iv; type: ADME, organism-based
Rattus norvegicus [26] = experiment: Neurotoxicity in rat assessed as decrease in spontaneous locomotory activity at 100 umol/kg, ip after 30 mins; type: toxicity, organism-based; parameters: scale not given: the % may be the effect or the level left; conditions: in vivo, 0.5 h; outline: as §5

CCCNC(=O)c1c(NC(=O)C23CC4CC(CC2C4)C3)sc2c1CCOC2
Activity (Rattus norvegicus [1]): Dose-dependent effect | Ki (Cannabinoid receptor 1 [2]): 1550 nM | half-life [3]: 6.7 h | Activity (Rattus norvegicus [4]): 8% | Cmax [5]: 150 ng/mL | Imax [6]: 72% | remaining at 0.5 h [7]: 5% | Activity (Rattus norvegicus [8]): Dose-dependent effect | Activity (Rattus norvegicus [9]): 50% | Activity (Rattus norvegicus [10]): Active | Vd [11]: 8.7 L/kg | Activity (Rattus norvegicus [12]): 74% | Imax [13]: 79% | fraction unbound [14]: 0.03 | Activity (Rattus norvegicus [15]): 91% | AUC [16]: 320 ng·h/mL | AUC [17]: 1020 ng·h/mL | Activity (Rattus norvegicus [18]): 29% | remaining at 0.5 h [19]: 9% | Ki (Cannabinoid receptor 2 [20]): 33.9 nM | Activity (Rattus norvegicus [21]): 58% | IC50 (Cannabinoid receptor 2 [22]): 9.33 nM | Activity (Rattus norvegicus [23]): Dose-dependent effect | IC50 (Cannabinoid receptor 1 [24]): 3470 nM | clearance [25]: 63.3 mL/min/kg | Activity (Rattus norvegicus [26]): 83%
